Test results published in ChEMBL document CHEMBL4425169 (ACS Med Chem Lett, 2016).
Active and inactive are the calls of the source. The rule behind the calls is not given here.

Legend:
[1] = Cardiotoxicity in vagotomized cardiovascular dog model assessed as effect on QT/QTc interval at plasma concentration <= 11.6 uM at 1 to 7 mg/kg, iv administered during three sequential 30 min periods; assay type: toxicity, organism-based, Canis lupus familiaris; details: in vivo, 0.5 h
Method in brief: (§1)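 Anesthetized, vagotomized dogs received IV infusions over sequential periods at 1, 2 and 7 mg/kg (10 mg/kg cumulative). Heart rate, mean arterial pressure and ECG intervals (PR, QRS, QT/QTc) were recorded predose and during each infusion period. Plasma concentrations were measured.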

[2] = molecular target: Somatostatin receptor type 1 (Homo sapiens, UniProt P30872); experiment: Inhibition of somatostatin receptor subtype 1 (unknown origin)
Chain of Somatostatin receptor type 1 (P30872 whole entry): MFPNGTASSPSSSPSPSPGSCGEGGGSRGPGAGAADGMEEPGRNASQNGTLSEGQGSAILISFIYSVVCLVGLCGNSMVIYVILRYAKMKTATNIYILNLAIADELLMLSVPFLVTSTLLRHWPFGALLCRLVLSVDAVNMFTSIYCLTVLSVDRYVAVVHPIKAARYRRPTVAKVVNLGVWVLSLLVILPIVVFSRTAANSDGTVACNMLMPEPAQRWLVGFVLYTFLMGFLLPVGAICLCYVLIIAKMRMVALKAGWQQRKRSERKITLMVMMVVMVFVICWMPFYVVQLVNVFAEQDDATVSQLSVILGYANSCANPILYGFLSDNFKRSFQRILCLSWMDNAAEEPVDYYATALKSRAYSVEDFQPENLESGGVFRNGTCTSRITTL

Rattus norvegicus [3] = experiment: Kaliuretic activity in Sprague-Dawley rat at 10 mg/kg via oral gavage administered 30 mins prior to void induction by loading saline measured upto 4 hrs relative to vehicle treated control; assay type: functional
Method in brief: (§2)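 Acute rat diuresis model in male-unspecified Sprague-Dawley rats, single oral dose, urine collected over 4 h. Urine volume, sodium excretion and potassium excretion expressed as fold increase over vehicle-treated controls; n = 5 per group; significance tested against vehicle.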

[4] = Clearance in dog at 1 mg/kg, iv or 2 mg/kg, po; assay type: ADME, organism-based, Canis lupus familiaris; details: in vivo
[5] = molecular target: T1, Inward rectifier potassium channel 13 (Homo sapiens) (UniProt O60928); experiment: Inhibition of Kir7.1 (unknown origin) upto 30 uM
T1 sequence (whole entry): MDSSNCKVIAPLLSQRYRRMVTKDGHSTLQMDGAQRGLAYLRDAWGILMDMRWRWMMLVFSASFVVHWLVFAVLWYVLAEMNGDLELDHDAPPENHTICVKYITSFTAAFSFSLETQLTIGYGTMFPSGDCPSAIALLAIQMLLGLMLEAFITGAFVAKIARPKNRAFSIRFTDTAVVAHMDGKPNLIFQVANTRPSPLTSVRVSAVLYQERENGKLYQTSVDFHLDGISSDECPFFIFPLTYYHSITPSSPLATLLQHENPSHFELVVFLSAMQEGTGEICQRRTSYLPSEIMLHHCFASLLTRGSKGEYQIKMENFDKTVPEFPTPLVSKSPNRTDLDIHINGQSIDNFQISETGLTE

[6] = Volume of distribution at steady state in dog at 1 mg/kg, iv or 2 mg/kg, po; assay type: ADME, organism-based, Canis lupus familiaris; details: in vivo, read-out: Vdss
Rattus norvegicus [7] = experiment: Kaliuretic activity in Sprague-Dawley rat at 3 mg/kg via oral gavage administered 30 mins prior to void induction by loading saline measured upto 4 hrs relative to vehicle treated control; assay type: functional; method in brief: as §2
[8] = Drug excretion in bile duct cannulated rat urine; assay type: ADME; details: in vivo
Acetylcholinesterase = Acetylcholinesterase (Homo sapiens, UniProt P22303); experiment: Inhibition of ACES (unknown origin)
Chain of Acetylcholinesterase (P22303 whole entry): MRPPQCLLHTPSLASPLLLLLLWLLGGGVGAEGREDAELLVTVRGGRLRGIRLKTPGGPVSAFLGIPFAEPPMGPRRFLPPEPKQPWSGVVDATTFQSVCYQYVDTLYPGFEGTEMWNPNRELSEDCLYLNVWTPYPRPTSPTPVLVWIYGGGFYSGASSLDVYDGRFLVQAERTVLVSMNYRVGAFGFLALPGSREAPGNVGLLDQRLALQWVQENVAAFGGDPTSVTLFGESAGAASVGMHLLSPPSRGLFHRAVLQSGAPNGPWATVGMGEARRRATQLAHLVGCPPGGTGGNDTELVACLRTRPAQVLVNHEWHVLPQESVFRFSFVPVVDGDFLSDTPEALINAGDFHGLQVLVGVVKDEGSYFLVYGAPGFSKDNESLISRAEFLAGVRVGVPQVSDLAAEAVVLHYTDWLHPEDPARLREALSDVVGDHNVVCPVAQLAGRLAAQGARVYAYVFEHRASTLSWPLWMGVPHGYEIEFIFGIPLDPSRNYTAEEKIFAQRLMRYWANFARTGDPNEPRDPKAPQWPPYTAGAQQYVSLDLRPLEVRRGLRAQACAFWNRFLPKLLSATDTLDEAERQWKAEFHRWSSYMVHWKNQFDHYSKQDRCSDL

Rattus norvegicus [9] = experiment: Diuretic activity in Sprague-Dawley rat at 3 mg/kg via oral gavage administered 30 mins prior to void induction by loading saline measured upto 4 hrs relative to vehicle treated control; assay type: functional
Method in brief: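 Acute 4 h study in Sprague-Dawley rats after oral dosing, n = 5 per group. Urine volume and sodium and potassium excretion were expressed as fold increase over vehicle-treated animals. Significance was tested versus vehicle (p < 0.05 or p < 0.01).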

[10] = Cardiotoxicity in vagotomized cardiovascular dog model assessed as effect on QRS complex at plasma concentration <= 11.6 uM at 1 to 7 mg/kg, iv administered during three sequential 30 min periods; assay type: toxicity, organism-based, Canis lupus familiaris; details: in vivo, 0.5 h; method in brief: as §1
[11] = molecular target: T2, Inward rectifier potassium channel 4 (Homo sapiens) (UniProt P48050); experiment: Inhibition of Kir2.3 (unknown origin) upto 30 uM
T2 sequence (whole entry): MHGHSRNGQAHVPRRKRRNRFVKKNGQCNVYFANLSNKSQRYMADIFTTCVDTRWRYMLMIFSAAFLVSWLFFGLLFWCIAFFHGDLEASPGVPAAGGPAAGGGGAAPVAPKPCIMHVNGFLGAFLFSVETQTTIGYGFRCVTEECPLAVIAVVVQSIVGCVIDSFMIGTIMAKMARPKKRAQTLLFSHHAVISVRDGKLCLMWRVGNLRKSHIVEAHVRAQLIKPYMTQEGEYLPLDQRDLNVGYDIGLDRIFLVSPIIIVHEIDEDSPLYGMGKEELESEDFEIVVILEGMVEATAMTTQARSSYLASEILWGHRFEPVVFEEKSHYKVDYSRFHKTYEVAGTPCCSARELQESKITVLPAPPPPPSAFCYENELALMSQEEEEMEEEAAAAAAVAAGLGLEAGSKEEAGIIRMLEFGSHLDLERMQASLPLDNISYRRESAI

Rattus norvegicus [12] = experiment: Antihypertensive activity in spontaneously hypertensive rat assessed as reduction in systolic blood pressure administered via oral gavage once daily for 4 days measured on day 4 by telemetry; assay type: functional, organism-based
[13] = molecular target: Voltage-gated inwardly rectifying potassium channel KCNH2 (Homo sapiens, UniProt Q12809); experiment: Inhibition of human ERG after 6 mins by electrophysiological assay
Chain of Voltage-gated inwardly rectifying potassium channel KCNH2 (Q12809 whole entry): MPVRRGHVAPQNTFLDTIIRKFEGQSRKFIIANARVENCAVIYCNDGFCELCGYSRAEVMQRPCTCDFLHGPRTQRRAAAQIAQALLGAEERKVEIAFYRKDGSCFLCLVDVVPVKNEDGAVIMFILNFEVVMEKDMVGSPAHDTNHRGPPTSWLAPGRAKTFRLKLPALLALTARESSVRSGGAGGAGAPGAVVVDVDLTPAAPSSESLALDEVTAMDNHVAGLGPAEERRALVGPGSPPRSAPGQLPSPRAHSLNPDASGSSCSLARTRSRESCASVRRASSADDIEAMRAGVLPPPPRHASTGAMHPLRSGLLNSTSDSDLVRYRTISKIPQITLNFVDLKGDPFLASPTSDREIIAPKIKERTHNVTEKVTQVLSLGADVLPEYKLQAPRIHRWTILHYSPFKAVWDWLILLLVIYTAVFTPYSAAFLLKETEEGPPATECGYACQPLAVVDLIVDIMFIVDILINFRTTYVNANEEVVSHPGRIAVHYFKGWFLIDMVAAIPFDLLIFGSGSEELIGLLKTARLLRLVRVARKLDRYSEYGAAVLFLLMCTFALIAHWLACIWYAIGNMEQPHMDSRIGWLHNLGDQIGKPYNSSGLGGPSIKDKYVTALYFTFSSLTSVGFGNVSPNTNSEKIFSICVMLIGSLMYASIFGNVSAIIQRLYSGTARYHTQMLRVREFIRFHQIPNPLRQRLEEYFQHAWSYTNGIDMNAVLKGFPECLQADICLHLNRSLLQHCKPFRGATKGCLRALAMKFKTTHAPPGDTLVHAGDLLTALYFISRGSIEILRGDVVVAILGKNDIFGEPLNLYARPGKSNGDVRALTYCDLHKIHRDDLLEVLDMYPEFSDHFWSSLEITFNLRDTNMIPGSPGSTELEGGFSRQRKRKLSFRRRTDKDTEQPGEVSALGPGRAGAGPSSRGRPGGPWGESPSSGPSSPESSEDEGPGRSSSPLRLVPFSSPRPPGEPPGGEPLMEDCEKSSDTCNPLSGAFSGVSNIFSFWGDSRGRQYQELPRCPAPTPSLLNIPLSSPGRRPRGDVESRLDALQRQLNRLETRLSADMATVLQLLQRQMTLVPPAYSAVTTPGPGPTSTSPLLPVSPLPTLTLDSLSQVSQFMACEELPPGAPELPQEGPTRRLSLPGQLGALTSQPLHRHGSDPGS

[14] = Drug metabolism in rat hepatocytes assessed as glucuronidation at 1 uM measured at 120 mins; assay type: ADME, cell-based, Hepatocyte; details: read-out: Drug metabolism
[15] = Drug metabolism in monkey hepatocytes assessed as lactone hydrolysis at 1 uM measured at 120 mins; assay type: ADME, cell-based, Macaca mulatta, Hepatocyte; details: rhesus monkey, read-out: Drug metabolism
[16] = Half life in rhesus monkey at 1 mg/kg, iv or 2 mg/kg, po; assay type: ADME, organism-based, Macaca mulatta; details: in vivo
[17] = molecular target: Sodium-dependent serotonin transporter (Homo sapiens, UniProt P31645); experiment: Inhibition of [3H]-serotonin uptake at human SERT transfected in HEK293 cells; assay type: cell-based
Chain of Sodium-dependent serotonin transporter (P31645 whole entry): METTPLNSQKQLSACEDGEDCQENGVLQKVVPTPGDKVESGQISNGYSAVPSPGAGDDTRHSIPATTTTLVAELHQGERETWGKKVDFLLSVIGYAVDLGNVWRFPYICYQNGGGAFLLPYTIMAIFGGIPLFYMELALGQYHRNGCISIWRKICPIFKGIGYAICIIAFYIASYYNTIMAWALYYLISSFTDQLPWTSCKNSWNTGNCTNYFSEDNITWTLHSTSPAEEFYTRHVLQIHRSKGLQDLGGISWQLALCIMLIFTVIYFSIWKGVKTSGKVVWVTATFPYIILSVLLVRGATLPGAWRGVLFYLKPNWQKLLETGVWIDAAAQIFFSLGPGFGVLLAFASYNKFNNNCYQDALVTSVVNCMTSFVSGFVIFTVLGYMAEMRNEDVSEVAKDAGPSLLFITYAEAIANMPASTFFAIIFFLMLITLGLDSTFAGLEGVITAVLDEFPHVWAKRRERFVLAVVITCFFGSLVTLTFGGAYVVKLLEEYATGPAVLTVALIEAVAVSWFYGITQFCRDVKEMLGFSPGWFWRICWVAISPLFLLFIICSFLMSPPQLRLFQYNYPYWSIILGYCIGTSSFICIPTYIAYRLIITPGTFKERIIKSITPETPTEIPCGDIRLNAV

Rattus norvegicus [18] = experiment: Natriuretic activity in Sprague-Dawley rat at 0.3 mg/kg via oral gavage administered 30 mins prior to void induction by loading saline measured upto 4 hrs relative to vehicle treated control; assay type: functional; method in brief: as §2
[19] = Drug metabolism in dog hepatocytes assessed as lactone hydrolysis at 1 uM measured at 120 mins; assay type: ADME, cell-based, Canis lupus familiaris, Hepatocyte; details: read-out: Drug metabolism
[20] = Drug metabolism in monkey hepatocytes assessed as oxidation at 1 uM measured at 120 mins; assay type: ADME, cell-based, Macaca mulatta, Hepatocyte; details: rhesus monkey, 2 h
Cytochrome P450 2C9 = Cytochrome P450 2C9 (Homo sapiens, UniProt P11712); experiment: Reversible inhibition of human CYP2C9; assay type: ADME
Chain of Cytochrome P450 2C9 (P11712 whole entry): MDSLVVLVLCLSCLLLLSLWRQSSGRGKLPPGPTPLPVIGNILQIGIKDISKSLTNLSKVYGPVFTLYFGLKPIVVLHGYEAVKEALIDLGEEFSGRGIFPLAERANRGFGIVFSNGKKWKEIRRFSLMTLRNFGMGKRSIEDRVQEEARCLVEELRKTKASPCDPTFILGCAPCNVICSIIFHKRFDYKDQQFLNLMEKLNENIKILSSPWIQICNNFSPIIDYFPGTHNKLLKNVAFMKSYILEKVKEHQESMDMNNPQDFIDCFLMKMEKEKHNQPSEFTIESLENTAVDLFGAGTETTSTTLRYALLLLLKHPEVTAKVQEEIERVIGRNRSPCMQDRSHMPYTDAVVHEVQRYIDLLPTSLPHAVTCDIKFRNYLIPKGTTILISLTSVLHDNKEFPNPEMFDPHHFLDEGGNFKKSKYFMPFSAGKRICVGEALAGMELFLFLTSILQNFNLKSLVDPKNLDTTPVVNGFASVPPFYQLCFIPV

[21] = Dose normalized AUC in rhesus monkey at 2 mg/kg, po; assay type: ADME, organism-based, Macaca mulatta; details: in vivo
[22] = Half life in rat at 1 mg/kg, iv or 2 mg/kg, po; assay type: ADME, organism-based; details: in vivo
Method in brief: (§3)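 Rats dosed once at 1 mg/kg IV and, separately, 2 mg/kg PO, with n = 3. Derived parameters were plasma clearance, Vdss, dose-normalized oral AUC (μM·h·kg/mg), half-life, and oral bioavailability (F%).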

[23] = Drug metabolism in bile duct cannulated rat assessed as glucuronidation; assay type: ADME
[24] = Oral bioavailability in dog at 2 mg/kg; assay type: ADME, organism-based, Canis lupus familiaris; details: in vivo
Rattus norvegicus [25] = experiment: Natriuretic activity in Sprague-Dawley rat at 1 mg/kg via oral gavage administered 30 mins prior to void induction by loading saline measured upto 4 hrs relative to vehicle treated control; assay type: functional; method in brief: as §2
[26] = Cardiotoxicity in vagotomized cardiovascular dog model assessed as effect on heart rate at plasma concentration <= 11.6 uM at 1 to 7 mg/kg, iv administered during three sequential 30 min periods; assay type: toxicity, organism-based, Canis lupus familiaris; details: in vivo, 0.5 h; method in brief: as §1
[27] = Dose normalized AUC in rat at 2 mg/kg, po; assay type: ADME, organism-based; details: in vivo; method in brief: as §3
[28] = Drug metabolism in dog hepatocytes assessed as glucuronidation at 1 uM measured at 120 mins; assay type: ADME, cell-based, Canis lupus familiaris, Hepatocyte; details: read-out: Drug metabolism

## Cc1c([C@@H](O)CN2CCN(C[C@H](O)c3ccc4c(c3C)COC4=O)CC2)ccc2c1COC2=O [MK-7145]
[1]
  Activity: Non-Toxic
[2]
  IC50: 2.63 µM
Rattus norvegicus [3]
  fold change (FC): 1.7
[4]
  clearance: 56 mL/min/kg
[5]
  inhibition: inactive
[6]
  Vd: 7.5 L/kg
Rattus norvegicus [7]
  fold change (FC): 1.4
[8]
  Drug excretion: Metabolite_Detected
Acetylcholinesterase
  IC50: 9.94 µM
Rattus norvegicus [9]
  fold change (FC): 9
[10]
  Activity: Non-Toxic
[11]
  inhibition: inactive
Rattus norvegicus [12]
  Activity: Dose-dependent effect
[13]
  IC50: 22 µM
[14]
  metabolised at 2 h, 1 µM: < 1%
[15]
  metabolised at 2 h, 1 µM: < 1%
[16]
  half-life: 4 h
[17]
  IC50: 2.4 µM
Rattus norvegicus [18]
  fold change (FC): 6.2
[19]
  metabolised at 2 h, 1 µM: < 1%
[20]
  Drug metabolism: 15 to 37%
Cytochrome P450 2C9
  IC50: > 50 µM
[21]
  AUC/dose: 0.3 µM·kg·h/mg
[22]
  half-life: 1.1 h
[23]
  Drug metabolism: Metabolite_Detected
[24]
  bioavailability: 51%
Rattus norvegicus [25]
  fold change (FC): 8.6
[26]
  Activity: Non-Toxic
[27]
  AUC/dose: 0.14 µM·kg·h/mg
[28]
  metabolised at 2 h, 1 µM: < 1%
